≈ marks a conversion by molar mass, not a printed value. Calls of active or inactive are those of the source. The calls are words filed in the database; no cut-off is given here.
Experiments:
Staphylococcus aureus [1] = experiment: Antibacterial activity against Staphylococcus aureus ATCC 29213 by broth microdilution assay; format: functional
Procedure, shortened: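 Broth microdilution MIC per CLSI recommendations; reproducibility within one 2-fold dilution of the end point.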

[2] = target: T1, Cell division protein FtsZ (Staphylococcus aureus) (UniProt P0A031); experiment: Inhibition of Staphylococcus aureus ATCC 29213 FtsZ assessed as lowest drug level required for ballooning of cells by light microscopy
T1 sequence (whole entry): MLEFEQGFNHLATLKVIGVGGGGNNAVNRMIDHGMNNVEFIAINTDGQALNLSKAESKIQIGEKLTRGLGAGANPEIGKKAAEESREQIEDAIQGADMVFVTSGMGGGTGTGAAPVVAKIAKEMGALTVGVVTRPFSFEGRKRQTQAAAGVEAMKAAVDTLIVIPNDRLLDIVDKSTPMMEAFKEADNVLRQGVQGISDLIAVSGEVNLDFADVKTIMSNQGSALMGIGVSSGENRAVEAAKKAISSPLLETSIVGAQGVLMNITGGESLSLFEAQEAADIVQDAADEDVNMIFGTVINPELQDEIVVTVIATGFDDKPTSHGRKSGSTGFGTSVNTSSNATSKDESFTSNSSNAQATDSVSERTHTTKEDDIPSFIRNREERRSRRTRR
Procedure, shortened: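 Cocci examined by light microscopy for morphology. Value is the lowest concentration at which ballooning appears; WT is recorded when morphology is unchanged.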

Staphylococcus aureus [3] = experiment: Antibacterial activity against Staphylococcus aureus ATCC 29213 by broth microdilution assay in presence of 2% bovine serum albumin; format: functional
Procedure, shortened: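 Broth microdilution MIC per CLSI recommendations, with 2% w/v bovine serum albumin added to the assay medium to track the effect of protein on antibacterial activity.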

Plasma [4] = experiment: Plasma protein binding in mouse at 10 uM by equilibrium dialysis; format: ADME, cell-free
Procedure, shortened: (§1)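 Binding to plasma measured by equilibrium dialysis of a 10 µM compound solution. Reported as fraction unbound or percent bound.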

Cytochrome P450 1A2 = target: T2, Cytochrome P450 1A2 (Homo sapiens, UniProt P05177); experiment: Inhibition of human recombinant CYP1A2 by fluorescence assay; format: ADME
T2 sequence (P05177 whole entry): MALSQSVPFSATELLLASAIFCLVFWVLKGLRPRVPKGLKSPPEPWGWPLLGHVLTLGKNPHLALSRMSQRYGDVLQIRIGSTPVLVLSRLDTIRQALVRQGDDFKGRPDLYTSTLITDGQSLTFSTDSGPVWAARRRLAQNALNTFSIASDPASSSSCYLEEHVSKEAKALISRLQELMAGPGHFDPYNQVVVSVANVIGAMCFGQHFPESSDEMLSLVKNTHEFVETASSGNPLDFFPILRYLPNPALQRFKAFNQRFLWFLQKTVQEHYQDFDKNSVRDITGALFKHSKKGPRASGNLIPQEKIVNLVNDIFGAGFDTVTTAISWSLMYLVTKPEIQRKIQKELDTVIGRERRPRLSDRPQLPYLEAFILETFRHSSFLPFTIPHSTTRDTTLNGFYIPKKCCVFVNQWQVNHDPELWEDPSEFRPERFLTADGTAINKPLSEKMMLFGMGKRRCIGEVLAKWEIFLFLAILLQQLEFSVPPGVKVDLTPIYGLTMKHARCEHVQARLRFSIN
Procedure, shortened: (§2)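 Human recombinant CYP isozymes tested by metabolism of fluorogenic substrates, read by fluorescence. IC50 in µg/mL.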

Cytochrome P450 2C19 = Cytochrome P450 2C19 (Homo sapiens, UniProt P33261); experiment: Inhibition of human recombinant CYP2C19 by fluorescence assay; format: ADME; procedure, shortened: as §2
Sequence of Cytochrome P450 2C19 (P33261 whole entry): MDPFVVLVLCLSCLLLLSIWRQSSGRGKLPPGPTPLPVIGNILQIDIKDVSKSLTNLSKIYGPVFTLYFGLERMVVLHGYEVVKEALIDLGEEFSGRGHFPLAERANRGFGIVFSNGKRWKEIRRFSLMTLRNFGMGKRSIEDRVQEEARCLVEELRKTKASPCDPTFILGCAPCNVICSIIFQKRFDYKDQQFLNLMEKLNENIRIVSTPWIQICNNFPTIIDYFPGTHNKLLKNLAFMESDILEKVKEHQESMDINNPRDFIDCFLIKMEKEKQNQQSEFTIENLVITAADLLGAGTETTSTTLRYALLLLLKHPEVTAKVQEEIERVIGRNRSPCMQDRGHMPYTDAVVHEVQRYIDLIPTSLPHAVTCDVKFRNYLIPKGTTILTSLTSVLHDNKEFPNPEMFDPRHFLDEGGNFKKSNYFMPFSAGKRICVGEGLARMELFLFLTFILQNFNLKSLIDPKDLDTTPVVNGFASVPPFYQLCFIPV

Cytochrome P450 2C9 = Cytochrome P450 2C9 (Homo sapiens, UniProt P11712); experiment: Inhibition of human recombinant CYP2C9 by fluorescence assay; format: ADME; procedure, shortened: as §2
Sequence of Cytochrome P450 2C9 (P11712 whole entry): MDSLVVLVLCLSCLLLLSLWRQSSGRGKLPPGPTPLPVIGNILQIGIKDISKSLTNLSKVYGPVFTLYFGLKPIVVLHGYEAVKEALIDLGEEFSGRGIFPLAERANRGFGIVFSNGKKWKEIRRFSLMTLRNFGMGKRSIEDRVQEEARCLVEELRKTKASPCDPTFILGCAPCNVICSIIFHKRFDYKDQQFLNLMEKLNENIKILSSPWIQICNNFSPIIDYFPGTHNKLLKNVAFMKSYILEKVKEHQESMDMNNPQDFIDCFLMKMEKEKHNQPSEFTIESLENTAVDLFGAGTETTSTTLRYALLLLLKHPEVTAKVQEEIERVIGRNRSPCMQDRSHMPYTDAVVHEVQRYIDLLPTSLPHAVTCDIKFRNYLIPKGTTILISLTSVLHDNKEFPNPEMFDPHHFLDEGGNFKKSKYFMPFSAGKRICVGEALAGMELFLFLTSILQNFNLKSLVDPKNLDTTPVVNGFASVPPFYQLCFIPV

Cytochrome P450 2D6 = Cytochrome P450 2D6 (Homo sapiens, UniProt P10635); experiment: Inhibition of human recombinant CYP2D6 by fluorescence assay; format: ADME; procedure, shortened: as §2
Sequence of Cytochrome P450 2D6 (P10635 whole entry): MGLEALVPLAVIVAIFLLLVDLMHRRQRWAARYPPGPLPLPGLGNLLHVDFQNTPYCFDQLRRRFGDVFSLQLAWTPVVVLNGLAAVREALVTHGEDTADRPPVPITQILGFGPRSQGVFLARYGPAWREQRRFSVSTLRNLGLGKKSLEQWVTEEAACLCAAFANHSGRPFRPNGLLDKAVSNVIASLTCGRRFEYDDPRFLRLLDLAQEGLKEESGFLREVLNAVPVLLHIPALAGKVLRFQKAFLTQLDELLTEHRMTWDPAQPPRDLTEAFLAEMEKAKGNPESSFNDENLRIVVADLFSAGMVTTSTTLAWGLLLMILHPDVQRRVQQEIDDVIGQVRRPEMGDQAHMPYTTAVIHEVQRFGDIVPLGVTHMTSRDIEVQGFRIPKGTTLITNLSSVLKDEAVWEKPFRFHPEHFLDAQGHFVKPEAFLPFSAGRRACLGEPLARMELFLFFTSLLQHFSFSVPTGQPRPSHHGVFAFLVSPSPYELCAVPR

Cytochrome P450 3A4 = Cytochrome P450 3A4 (Homo sapiens, UniProt P08684); experiment: Inhibition of human recombinant CYP3A4 by fluorescence assay; format: ADME; procedure, shortened: as §2
Sequence of Cytochrome P450 3A4 (P08684 whole entry): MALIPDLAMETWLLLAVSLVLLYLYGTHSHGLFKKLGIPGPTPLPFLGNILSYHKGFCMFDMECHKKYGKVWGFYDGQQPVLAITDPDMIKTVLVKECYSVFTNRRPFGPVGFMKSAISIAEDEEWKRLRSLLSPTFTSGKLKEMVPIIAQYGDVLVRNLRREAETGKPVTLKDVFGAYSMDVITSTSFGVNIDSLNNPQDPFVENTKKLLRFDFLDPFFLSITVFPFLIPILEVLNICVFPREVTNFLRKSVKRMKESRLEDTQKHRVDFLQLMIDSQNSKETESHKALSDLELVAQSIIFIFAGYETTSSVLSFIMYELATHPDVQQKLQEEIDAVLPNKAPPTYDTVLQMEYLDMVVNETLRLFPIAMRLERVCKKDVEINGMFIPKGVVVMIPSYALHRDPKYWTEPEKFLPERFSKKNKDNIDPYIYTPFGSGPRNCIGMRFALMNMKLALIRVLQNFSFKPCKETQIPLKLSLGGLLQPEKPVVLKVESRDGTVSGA

[5] = Chemical stability in phosphate buffered saline assessed as compound remaining at 10 uM after 24 hrs by LC/MS/MS analysis; format: physicochemical; conditions: buffer
Procedure, shortened: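 10 µM solution in phosphate buffered saline held 24 h at 37 °C. Parent remaining quantified by LC/MS.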

Plasma [6] = experiment: Fraction unbound in human plasma at 10 uM by equilibrium dialysis; format: ADME, cell-free; procedure, shortened: as §1
[7] = Clearance in mouse hepatocytes at 10 uM assessed per 10^6 cells by LC/MS/MS analysis; format: ADME, cell-based, Liver, Hepatocyte
Procedure, shortened: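 Hepatocyte stability: compound at 10 µM incubated with hepatocytes. Parent loss over a time course measured by LC/MS/MS, and clearance expressed per 10⁶ cells.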

[8] = Clearance in mouse microsome at 10 uM by LC/MS/MS analysis; format: ADME, Liver; conditions: microsomes
Procedure, shortened: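 Microsomal stability: compound at 10 µM incubated with microsomes. Parent remaining followed over a time course by LC/MS to give clearance per mg protein.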

Plasma [9] = experiment: Metabolic stability in mouse plasma assessed as compound remaining at 10 uM after 24 hrs by LC/MS/MS analysis; format: ADME, cell-free
Procedure, shortened: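 10 µM compound in mouse plasma incubated 24 h at 37 °C. Percent remaining measured by LC/MS.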

Plasma [10] = experiment: Fraction unbound in mouse plasma at 10 uM by equilibrium dialysis; format: ADME, cell-free; procedure, shortened: as §1
Staphylococcus aureus [11] = experiment: Antimicrobial activity against Staphylococcus aureus Smith infected in ip dosed mouse administered as single dose 1 hr after bacterial inoculation; format: functional
Procedure, shortened: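 Mice inoculated IP with an LD90-100 of S. aureus Smith (4×10^5 CFU/mouse) in 0.5 mL brain heart infusion broth with 5% mucin. Single IP dose of test substance or vehicle 1 h after inoculation, at 3, 10 or 30 mg/kg. Mortality monitored for 7 days. ED50 by nonlinear regression.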

Staphylococcus aureus [12] = experiment: Antimicrobial activity against Staphylococcus aureus Smith infected in sc dosed mouse administered as single dose 1 hr after bacterial inoculation; format: functional
Procedure, shortened: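 Mice inoculated IP with an LD90-100 of S. aureus Smith (5×10^5 CFU/mouse) in 0.5 mL brain heart infusion broth with 5% mucin. Single SC dose of test substance or vehicle 1 h after inoculation, at 3, 10 or 30 mg/kg. Mortality monitored for 7 days. ED50 by nonlinear regression.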

Staphylococcus aureus [13] = experiment: Antimicrobial activity against Staphylococcus aureus Smith infected in mouse assessed as suppression of bacteria-induced mortality at 3 to 30 mg/kg, sc administered as single dose 1 hr after bacterial inoculation measured on day 2; format: functional, organism-based
Procedure, shortened: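 Mice inoculated IP with an LD90-100 of S. aureus Smith in 0.5 mL brain heart infusion broth with 5% mucin (4×10⁵ CFU/mouse for the IP study, 5×10⁵ CFU/mouse for the SC study). Vehicle or test agent given SC or IP 1 h post-infection at 3, 10 or 30 mg/kg. Mortality followed 7 days. ED50 by nonlinear regression.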

[14] = target: T1, Cell division protein FtsZ (Staphylococcus aureus); experiment: Inhibition of Staphylococcus aureus ATCC 29213 FtsZ assessed as appearance of enlarged cells at 2048 to 4096 ug/mL by light microscopy

SMILES	MIC (Staphylococcus aureus [1]) [µg/mL]	Activity [2] [µg/mL]	MIC (Staphylococcus aureus [3]) [µg/mL]	further results
Cc1ccc2sc(COc3ccc(F)c(C(N)=O)c3F)nc2c1	4 (≈ 12 µM)	8		
COc1cc2nc(COc3ccc(F)c(C(N)=O)c3F)sc2nc1Cl	16 (≈ 41.5 µM)		> 64	
CCOc1ccc2sc(COc3ccc(F)c(C(N)=O)c3F)nc2c1		0.125		PPB (Plasma [4]): 96.4%
NC(=O)c1c(F)ccc(OCc2nc3cccc(Cl)c3s2)c1F	4 (≈ 11.3 µM)	8		
Cc1csc(COc2ccc(F)c(C(N)=O)c2F)n1				MIC [2]: 16 µg/mL (≈ 56.3 µM)
NC(=O)c1c(F)ccc(OCc2nc3cc(-c4ncc[nH]4)ccc3s2)c1F	> 64			
CN(C)c1ccc2sc(COc3ccc(F)c(C(N)=O)c3F)nc2c1	> 64			
NC(=O)c1ccc2sc(COc3ccc(F)c(C(N)=O)c3F)nc2c1	> 64			
CCCc1ccc2sc(COc3ccc(F)c(C(N)=O)c3F)nc2c1		0.125		
Cc1cccc2sc(COc3ccc(F)c(C(N)=O)c3F)nc12	16 (≈ 47.9 µM)	2050		
NC(=O)c1c(F)ccc(OCc2nc3ccc(Cl)cc3s2)c1F	4 (≈ 11.3 µM)	8		
NC(=O)c1c(F)ccc(Oc2nc3ccccc3s2)c1F	> 256		> 256	
CCCCCCOc1ccc(F)c(C(N)=O)c1F			32	MIC [2]: 8 µg/mL (≈ 31.1 µM)
NC(=O)c1c(F)ccc(OCc2ccc3ccccc3n2)c1F			32	MIC [2]: 16 µg/mL (≈ 50.9 µM)
NC(=O)c1c(F)ccc(OCc2nc3cc(C(F)(F)F)ccc3s2)c1F	0.25 (≈ 0.644 µM)	0.5		
Cc1ccc2nc(COc3ccc(F)c(C(N)=O)c3F)sc2c1	8 (≈ 23.9 µM)			
NC(=O)c1c(F)ccc(OCCn2cccn2)c1F	256 (≈ 958 µM)		256	
COc1ccc2sc(COc3ccc(F)c(C(N)=O)c3F)nc2c1		2		
COc1ccc2nc(COc3ccc(F)c(C(N)=O)c3F)sc2c1	> 256			
NC(=O)c1c(F)ccc(OCc2nc3ccccc3s2)c1F	2 (≈ 6.24 µM)		8	MIC [2]: 4 µg/mL (≈ 12.5 µM)
NC(=O)c1c(F)ccc(OCc2nc3cc(C(=O)O)ccc3s2)c1F	> 64			

SMILES	MIC (Staphylococcus aureus [1]) [µg/mL]	Activity [2] [µg/mL]	MIC (Staphylococcus aureus [3]) [µg/mL]	further results
NC(=O)c1c(F)ccc(OCc2nc3cc(Cl)ccc3s2)c1F		0.25		PPB (Plasma [4]): 96.4%; IC50 (Cytochrome P450 1A2): > 33.8 µM; IC50 (Cytochrome P450 2C19): > 33.8 µM; IC50 (Cytochrome P450 2C9): > 33.8 µM; IC50 (Cytochrome P450 2D6): > 33.8 µM; IC50 (Cytochrome P450 3A4): > 33.8 µM; Stability [5]: 99%; Fu (Plasma [6]): 1%; CL [7]: 31.2 uL/min/10^6cells; CL [8]: 14 µL/min/mg; Stability (Plasma [9]): 99%; Fu (Plasma [10]): 3%; ED50 (Staphylococcus aureus [11]): 41 mg/kg; ED50 (Staphylococcus aureus [12]): > 30 mg/kg; Activity (Staphylococcus aureus [13]): inactive
CCOc1cnc2sc(COc3ccc(F)c(C(N)=O)c3F)nc2c1	0.125 (≈ 0.342 µM)		0.25	PPB (Plasma [4]): 89.9%
NC(=O)c1c(F)ccc(OCc2nc3ccc(-c4ccccc4)cc3s2)c1F	> 256			
NC(=O)c1c(F)ccc(OCc2nc3ccccc3o2)c1F	128 (≈ 421 µM)			MIC [2]: 256 µg/mL (≈ 841 µM)
COc1cccc(C(N)=O)c1	2050 (≈ 13500 µM)		4100	inhibition [14]: Active
NC(=O)c1c(F)ccc(OCc2nc3cc(O)ccc3s2)c1F	32 (≈ 95.1 µM)	64		
NC(=O)c1c(F)ccc(OCc2nc3cc(Br)ccc3s2)c1F	0.125 (≈ 0.313 µM)	0.25		
COc1cccc2sc(COc3ccc(F)c(C(N)=O)c3F)nc12	16 (≈ 45.7 µM)	64		
NC(=O)c1c(F)ccc(OCc2nc3c(Cl)cccc3s2)c1F	16 (≈ 45.1 µM)	8		
NC(=O)c1c(F)ccc(OCc2nc3cc(-c4ccccc4)ccc3s2)c1F	0.25 (≈ 0.631 µM)	0.5		PPB (Plasma [4]): 99.2%
Cc1csc(COc2ccc(F)c(C(N)=O)c2F)c1			128	MIC [2]: 32 µg/mL (≈ 113 µM)
NC(=O)c1c(F)ccc(OCc2nc3c(-c4ccccc4)cccc3s2)c1F	> 256			
NC(=O)c1c(F)ccc(OCc2nc3cc(Cl)ncc3s2)c1F	8 (≈ 22.5 µM)		32	
NC(=O)c1c(F)ccc(OCc2nc3cc(-c4ccccc4)cnc3s2)c1F	0.5 (≈ 1.26 µM)		4	PPB (Plasma [4]): 98.5%
COC(=O)c1ccc2sc(COc3ccc(F)c(C(N)=O)c3F)nc2c1	1 (≈ 2.64 µM)	2		
Cc1cnc(COc2ccc(F)c(C(N)=O)c2F)s1	256 (≈ 900 µM)		256	
NC(=O)c1c(F)ccc(OCc2nc3cccc(-c4ccccc4)c3s2)c1F	> 256			
Cc1cccc(COc2ccc(F)c(C(N)=O)c2F)n1			64	MIC [2]: 32 µg/mL (≈ 115 µM)
NC(=O)c1c(F)ccc(OCc2nc3cc(N)ccc3s2)c1F	> 64			
NC(=O)c1c(F)ccc(OCc2nc3cc(-c4ncno4)ccc3s2)c1F	0.5 (≈ 1.29 µM)	0.5		

Reference: ChEMBL document CHEMBL1157799, “Creating an antibacterial with in vivo efficacy: synthesis and characterization of potent inhibitors of the bacterial cell division protein FtsZ with improved pharmaceutical properties” (J Med Chem, 2010)
